Results published in ChEMBL document CHEMBL4680102, “Design, Synthesis, and Biological Activity of Substrate Competitive SMYD2 Inhibitors” (J Med Chem, 2016).
≈ marks a conversion by molar mass, not a printed value. Calls of active or inactive are those of the source. The calls are words filed in the database; no cut-off is given here.

Tests used:
[1] = target: T1, N-lysine methyltransferase SMYD2 (Homo sapiens, UniProt Q9NRG4); assay: Inhibition of SMYD2 (unknown origin)
[2] = Solubility of compound in 0.1 M phosphate buffer at pH 7.4 at 25 degC after 24 hrs; assay type: physicochemical
Outline: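 Solid sample shaken 24 h in 0.1 M phosphate buffer, pH 7.4, 25 °C.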

[3] = Unbound fraction in human plasma by equilibrium dialysis; assay type: ADME, cell-free
Outline: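 Human plasma, compound added from DMSO stock; fraction unbound (fu%) by equilibrium dialysis.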

[4] = target: T1, N-lysine methyltransferase SMYD2; assay: Inhibition of SMYD2 (unknown origin) expressed in human U2OS cells assessed as reduction in monomethylated p53 levels incubated for 24 hrs by immunofluorescence assay; assay type: cell-based
Outline: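 U2OS plated 8,000 cells/well, transfected (Fugene) with FLAG-tagged wild-type SMYD2 construct. Compound from DMSO in media (final DMSO 0.2%), 24 h. Cells PFA-fixed, stained with anti-FLAG (1:800), polyclonal anti-monomethyl p53 K370 peptide antibody (1:1000) and DAPI, then imaged. IC50 from fluorescent intensity per cell for methylation; DAPI count gave the cell-count IC50.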

[5] = target: T1, N-lysine methyltransferase SMYD2; assay: Ratio of IC50 for SMYD2 (unknown origin) to IC50 for inhibition of SMYD2 (unknown origin) expressed in human U2OS cells; assay type: cell-based
HCT-116 [6] = assay: Antiproliferative activity against human HCT-116 cells contains wild-type p53 gene assessed as reduction in cell viability at 0.03 to 30 uM incubated for 72 hrs by Alamar blue based assay; assay type: functional; conditions: dose 0.03-30 µM
Outline: (§1)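 Matched p53 wild-type/deficient pairs (HCT116 p53+/+ and p53-/-; RKO-neo and RKO-E6a) seeded in triplicate, attached overnight. Media replaced with DMSO control or compound media, 0.03 to 30 µM, 72 h. Viability read as fluorescence after AlamarBlue incubation. Triplicate in two separate experiments; mean ±SEM.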

HCT-116 [7] = assay: Antiproliferative activity against human HCT-116 cells deficient in p53 gene assessed as reduction in cell viability at 0.03 to 30 uM incubated for 72 hrs by Alamar blue based assay; assay type: functional; conditions: dose 0.03-30 µM; outline: as §1
RKO = assay: Antiproliferative activity against human RKO cells assessed as reduction in cell viability at 0.03 to 30 uM incubated for 72 hrs by Alamar blue based assay; assay type: functional; conditions: dose 0.03-30 µM; outline: as §1
RKOE6 = assay: Antiproliferative activity against human RKOE6 cells assessed as reduction in cell viability at 0.03 to 30 uM incubated for 72 hrs by Alamar blue based assay; assay type: functional; conditions: dose 0.03-30 µM; outline: as §1
[8] = target: T1, N-lysine methyltransferase SMYD2; assay: Binding affinity to SMYD2 (unknown origin) by ITC assay
Outline: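 Microcal ITC at 23 °C in 25 mM Tris pH 8.5, 50 mM NaCl, 2% DMSO. Cell held ~15 µM SMYD2; syringe 200 µM compound. Eight 4 µL injections gave a final compound:protein molar ratio of ~1.4:1.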

[9] = Intrinsic clearance in human liver microsomes; assay type: ADME, Microsome; conditions: read-out: CLH
[10] = Distribution coefficient, logD of compound; assay type: physicochemical; conditions: octanol/water
[11] = Intrinsic clearance in human liver microsomes; conditions: read-out: CLH

T1 sequence (Q9NRG4 whole entry): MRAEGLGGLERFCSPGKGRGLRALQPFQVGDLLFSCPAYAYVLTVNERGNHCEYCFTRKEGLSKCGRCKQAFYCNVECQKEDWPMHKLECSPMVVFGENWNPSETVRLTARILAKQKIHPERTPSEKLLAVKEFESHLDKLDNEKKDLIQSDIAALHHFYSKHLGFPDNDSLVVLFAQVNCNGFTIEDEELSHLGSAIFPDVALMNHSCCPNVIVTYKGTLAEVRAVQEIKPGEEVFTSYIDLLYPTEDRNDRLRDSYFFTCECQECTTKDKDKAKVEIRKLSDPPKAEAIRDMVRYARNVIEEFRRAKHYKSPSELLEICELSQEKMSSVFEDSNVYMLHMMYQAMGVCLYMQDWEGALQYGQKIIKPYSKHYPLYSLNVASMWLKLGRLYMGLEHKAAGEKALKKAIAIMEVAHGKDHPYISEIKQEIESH

Compound	IC50 [1] [nM]	solubility at 24 h [2] [µM]	fraction unbound [3]	EC50 [4] [nM]	further results
O=C(NCCCN1CCCC1)c1cncc(-c2ccccc2N2CCN(CCc3c[nH]c4ccccc34)CC2)c1	17	858 (≈ 461 µg/mL)	0.17	1020	IC50 [4]: 2430 nM; Ratio IC50 [5]: > 2; Activity (HCT-116 [6]): Active; Activity (HCT-116 [7]): Active; Activity (RKO): Active; Activity (RKOE6): Active
CCOc1cccc(C(=O)NC2CC3(CCNCC3)c3ccccc32)c1 (stereo not drawn)	–	–	–	–	Activity [8]: Active
O=C(NCCCN1CCCC1)c1cccc(-c2ccccc2N2CCN(CCc3c[nH]c4ccccc34)CC2)c1	41	246 (≈ 132 µg/mL)	0.033	3460	microsomal CLint [9]: 16 µL/min/mg
COc1ccc(CCN2CCN(c3ccccc3-c3cc(C(=O)NCCCN4CCCC4)ccn3)CC2)cc1	1050	> 1000	0.34	2440	–
Cc1cccc(CCN2CCN(c3ccccc3-c3cccc(C(=O)NCCCN4CCCC4)c3)CC2)c1	211	722 (≈ 369 µg/mL)	0.053	4140	microsomal CLint [9]: 35 µL/min/mg
O=C(NCCCN1CCCC1)c1ccnc(-c2ccccc2N2CCN(CCc3ccc(Cl)cc3)CC2)c1	305	> 1000	0.13	1620	–
O=C(NCCCN1CCCC1)c1cccc(-c2ccccc2N2CCN(CCc3ccc(Cl)c(Cl)c3)CC2)c1	165	34 (≈ 19.2 µg/mL)	< 0.01	3230	microsomal CLint [9]: 68 µL/min/mg
O=C(NCCCN1CCCC1)c1cncc(-c2ccccc2OC2CN(CCc3ccc(Cl)c(Cl)c3)C2)c1	12	> 1000	0.11	> 24000	logD [10]: 2.4; microsomal CLint [11]: 33.5 µL/min/mg
COc1cccc(CNC2CCN(c3ccccc3-c3cncc(C(=O)NCCCN4CCCC4)c3)CC2)c1	39	915 (≈ 483 µg/mL)	0.14	5760	logD [10]: 1.9; microsomal CLint [11]: 28 µL/min/mg
O=C(NCCCN1CCCC1)c1cccc(-c2ccccc2N2CCN(CCc3ccc(Cl)cc3)CC2)c1	114	332 (≈ 176 µg/mL)	0.012	3120	microsomal CLint [9]: 30 µL/min/mg
Cc1ccccc1-c1cccc(C(=O)NCCCN2CCCC2)c1	17400	–	–	–	–
N#Cc1cc(C(=O)NCCCN2CCCC2)cc(-c2ccccc2N2CCN(CCc3ccc(Cl)c(Cl)c3)CC2)c1	138	34 (≈ 20.1 µg/mL)	< 0.01	425	IC50 [4]: 670 nM; microsomal CLint [9]: 73 µL/min/mg; Ratio IC50 [5]: > 2; Activity (HCT-116 [6]): Active; Activity (HCT-116 [7]): Active; Activity (RKO): Active; Activity (RKOE6): Active
COc1cccc(CCN2CCN(c3ccccc3-c3cc(C(=O)NCCCN4CCCC4)ccn3)CC2)c1	440	> 1000	0.41	1220	–
O=C(NCCCN1CCCC1)c1ccnc(-c2ccccc2N2CCN(CCc3ccc(Cl)c(Cl)c3)CC2)c1	120	790 (≈ 448 µg/mL)	0.014	5570	–
NCC1(C(=O)Nc2ccc(Cl)cc2)CCN(c2ncnc3[nH]nc(C4CC4)c23)CC1	–	–	–	–	Activity [8]: Active
Cc1cccc(CCN2CCN(c3ccccc3-c3cc(C#N)cc(C(=O)NCCCN4CCCC4)c3)CC2)c1	31	588 (≈ 315 µg/mL)	0.023	1210	microsomal CLint [9]: 43 µL/min/mg
COc1cccc(CCN2CCN(c3ccccc3-c3cccc(C(=O)NCCCN4CCCC4)c3)CC2)c1	273	815 (≈ 429 µg/mL)	0.1	3500	microsomal CLint [9]: 36 µL/min/mg
O=C(NCCCN1CCCC1)c1ccnc(-c2ccccc2N2CCN(CCc3c[nH]c4ccccc34)CC2)c1	62	923 (≈ 495 µg/mL)	0.34	5610	–
Cc1ccccc1-c1cc(C#N)cc(C(=O)NCCCN2CCCC2)c1	7300	–	–	–	–
COc1cccc(CCN2CCN(c3ccccc3-c3cc(C#N)cc(C(=O)NCCCN4CCCC4)c3)CC2)c1	59	602 (≈ 332 µg/mL)	0.073	2690	microsomal CLint [9]: 74 µL/min/mg
CCn1cncc1CN1CCc2[nH]c(=O)cc(-c3ccc(Cl)cc3)c2C1	–	–	–	–	Activity [8]: Active
N#Cc1cc(C(=O)NCCCN2CCCC2)cc(-c2ccccc2N2CCN(CCc3c[nH]c4ccccc34)CC2)c1	28	396 (≈ 222 µg/mL)	0.038	270	microsomal CLint [9]: 21 µL/min/mg
O=C(NCCCN1CCCC1)c1cncc(-c2ccccc2N2CCN(CCc3ccc(Cl)c(Cl)c3)CC2)c1	38	393 (≈ 223 µg/mL)	0.011	450	–
O=C(NCCCN1CCCC1)c1cccc(-c2ccccc2N2CCN(CCc3ccccc3)CC2)c1	339	851 (≈ 423 µg/mL)	0.08	4910	microsomal CLint [9]: 30 µL/min/mg

More lines, main results first:

IC50 [1] [nM]	solubility at 24 h [2] [µM]	fraction unbound [3]	EC50 [4] [nM]	Compound	further results
9900	–	–	–	COc1cc(C(=O)NCCCN2CCCC2)cc(-c2ccccc2C)n1	–
8900	–	–	–	Cc1ccccc1-c1cc(C(=O)NCCCN2CCCC2)c2c(C)n[nH]c2n1	–
16800	–	–	–	O=C(NCCCN1CCCC1)c1cc(-c2ccccc2F)nc2[nH]ncc12	–
13500	–	–	–	Cc1ccccc1-c1cc(C(=O)NCCCN2CCCCC2)c2cn[nH]c2n1	–
22100	–	–	–	COc1cc(C(=O)NCCCN2CCCC2)cc(-c2ccccc2C)c1	–
19600	–	–	–	Cc1ccccc1-c1cc(C(=O)NCCCN2CCC(N3CCCCC3)CC2)c2cn[nH]c2n1	–
8400	–	–	–	CCc1ccccc1-c1cc(C(=O)NCCCN2CCCC2)c2cn[nH]c2n1	–
5600	> 1000	0.43	–	Cc1ccccc1-c1cc(C(=O)NCCCN2CCCC2)c2cn[nH]c2n1	Kd [8]: 1730 nM; logD [10]: 1.19; microsomal CLint [11]: 92 µL/min/mg
8800	–	–	–	Cc1ccccc1-c1cc(C(=O)NCCCN2CCCC2)ccn1	–
41300	–	–	–	Cc1ccccc1-c1cc(C(=O)NCCCN2CCOCC2)c2cn[nH]c2n1	–
17700	–	–	–	CNc1cc(C(=O)NCCCN2CCCC2)cc(-c2ccccc2C)n1	–
> 61000	–	–	–	Cc1ccccc1-c1cc(C(=O)NCCCN(C)C)c2cn[nH]c2n1	–
8000	–	–	–	O=C(NCCCN1CCCC1)c1cc(-c2ccccc2Cl)nc2[nH]ncc12	–
> 83000	–	–	–	CNCCCNC(=O)c1cc(-c2ccccc2C)nc2[nH]ncc12	–
14500	–	–	–	COc1ccccc1-c1cc(C(=O)NCCCN2CCCC2)c2cn[nH]c2n1	–
7300	–	–	–	CN(CCCN1CCCC1)C(=O)c1cc(-c2ccccc2Br)nc2[nH]ncc12	–
65	174 (≈ 106 µg/mL)	< 0.01	549	O=C(NCCCN1CCCC1)c1cc(-c2ccccc2N2CCN(CCc3ccc(Cl)c(Cl)c3)CC2)nc2[nH]ncc12	logD [10]: > 3.5; microsomal CLint [11]: > 300 µL/min/mg
12100	–	–	–	Cc1ccccc1-c1cc(C(=O)NCC(O)CN2CCCC2)c2cn[nH]c2n1 (stereo not drawn)	–
3600	–	–	–	Cc1ccccc1-c1cc(C(=O)NCC(Cc2ccccc2)CN2CCCC2)c2cn[nH]c2n1 (stereo not drawn)	–
16900	–	–	–	Cc1ccccc1-c1cc(C(=O)N2CCC(N3CCCCC3)CC2)c2cn[nH]c2n1	–
13300	–	–	–	Cc1ccccc1-c1cc(C(=O)NCCCN2CCCC2)c2c(C3CC3)n[nH]c2n1	–
